Published values collected from several papers.
Lines come from different studies, so protocols differ.
Target: Mitotic checkpoint serine/threonine-protein kinase BUB1 (BUB1, Homo sapiens, UniProt O43683)

Nc1ncc2c(n1)-c1c([nH]c3ccc(C#CC4CC4)cc13)CCCC2 — remaining binding (binding; competition with immobilised ligand; 1 µM): 78%
CN([C@@H]1CCc2c(CC(=O)O)c3ccccc3n2C1)S(=O)(=O)c1ccc(F)cc1 — remaining binding (cell-free assay; competition with immobilised ligand; 1 µM): 79%
F[C@@H]1CCN(c2nccc(-c3cnn4ncccc34)n2)C1 — remaining binding (binding; 1 µM): 72%
C[C@@H](c1ccc(-n2cnc3c(N)ncnc32)cc1)N1CCc2nn(C)c(Cc3ccccc3)c2C1=O — remaining binding (binding; competition with immobilised ligand; 0.1 µM): 91%
CN(C)c1nccc(-c2cnc3ncccn23)n1 — remaining binding (binding; 1 µM): 78%
CN(C)CC#Cc1ccc(OCCCc2sc(N3CCc4cccc(C(=O)Nc5nc6ccccc6s5)c4C3)nc2C(=O)O)c(F)c1 — remaining binding (cell-free assay; competition with immobilised ligand; 1 µM): 81%
C[C@@H]1CCN(c2nccc(-c3cnn4ncccc34)n2)C1 — remaining binding (binding; 1 µM): 71%
C[C@@H]1CN(c2cc(-c3n[nH]c4ccc(OC5(C)CC5)cc34)ncn2)C[C@H](C)O1 — remaining binding (cell-free assay; competition with immobilised ligand; 0.1 µM): 84%
O=C(c1ccc(Nc2ncc(Cl)c(-c3cc4ccccc4s3)n2)cc1)N1CCC(N2CCCC2)CC1 — remaining binding (binding; competition with immobilised ligand; 1 µM): 53%
N[C@H]1CCN(c2nccc(-c3cnn4ncccc34)n2)C1 — remaining binding (binding; 1 µM): 97%
C=CC(=O)N1CCC(C(=O)NCC(=O)N2CCN(c3nc(-c4cnc(N)nc4C(F)F)nc(N4CCOCC4)n3)CC2)CC1 — remaining binding (binding; competition with immobilised ligand; 1 µM): 77%
COc1cc(-c2cn(C3CCc4c(F)cccc4N(CC(F)(F)F)C3=O)nn2)ccc1-n1cnc(C)c1 (stereo not shown) — remaining binding (cell-free assay; competition with immobilised ligand; 1 µM): 100%
Cc1cnc(Nc2ccc(C(=O)N3CCC(N4CCCC4)CC3)cc2)nc1-c1cc2ccccc2s1 — remaining binding (binding; competition with immobilised ligand; 1 µM): 39%
CNC(=O)[C@@H]1CC[C@@H](n2c(-c3ccc4cnccc4c3)nc3ccc(C(=O)NCc4cccc(C(N)=O)c4)cc32)C1 — remaining binding (binding; competition with immobilised ligand; 1 µM): 100%
CNCc1ccccc1-c1csc([C@@H](C)Nc2nc(C)nc3cc(OC)c(OC)cc23)c1 — remaining binding (cell-free assay; competition with immobilised ligand; 1 µM): 100%
COc1cnc(Nc2cccc(S(N)(=O)=O)c2)nc1N1CCN(c2ccccc2)CC1 — remaining binding (binding; competition with immobilised ligand; 1 µM): 69%
CN(C)c1nccc(-c2cnn3ncccc23)n1 — remaining binding (binding; 1 µM): 74%
O=C(N1CCS(=O)(=O)CC1)N1C[C@H](c2ccc(OC(F)(F)F)cc2)C[C@H](c2nc(C3CC3)no2)C1 — remaining binding (cell-free assay; competition with immobilised ligand; 1 µM): 100%
Cc1cnn2ncc(-c3ccnc(N(C)C)n3)c2c1 — remaining binding (binding; 1 µM): 63%
CCCCN(CCCC)C(=O)CN1C[C@H](c2cc(OC)c3c(c2)OCO3)[C@@H](C(=O)O)[C@@H]1CC(C)(C)CCC — remaining binding (cell-free assay; competition with immobilised ligand; 1 µM): 75.4%
O=C(c1ccc(Nc2ncc(Cl)c(-c3ccc(Cl)s3)n2)cc1)N1CCC(N2CCCC2)CC1 — remaining binding (binding; competition with immobilised ligand; 1 µM): 65%
O=C(Nc1c[nH]nc1C(=O)NC1CCNCC1)c1cc(F)cc(F)c1 — remaining binding (binding; competition with immobilised ligand; 1 µM): 100%
